Measurements from ChEMBL document CHEMBL1142375, “Fluorescent 7-diethylaminocoumarin pyrrolobenzodiazepine conjugates: synthesis, DNA interaction, cytotoxicity and differential cellular localization” (Bioorg Med Chem Lett, 2008).
The source made the active and inactive calls. The rule behind the calls is not given here.

Tests used:
OVCAR-5 [1] = assay: Cytotoxicity against human OVCAR5 cells at 1 uM after 96 hrs by Alamar blue method; assay type: functional, cell-based
LOX IMVI [2] = assay: Cytotoxicity against human LOXIMVI cells at 1 uM after 96 hrs by Alamar blue method; assay type: functional, cell-based
DNA [3] = assay: Binding affinity to calf thymus DNA assessed as thermal denaturation temperature at 20 uM after 4 hrs; assay type: nucleic-acid assay; conditions: Bos taurus
OVCAR-5 [4] = assay: Cytotoxicity against human OVCAR5 cells after 96 hrs by Alamar blue method; assay type: functional, cell-based; conditions: OVCAR-5, 96 h
How it was run: (§1)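 Cells were exposed to compound continuously for 96 h, and viability was read by Alamar blue. The IC50 is the mean with standard deviation of three independent experiments.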

DNA [5] = assay: Binding affinity to calf thymus DNA assessed as thermal denaturation temperature at 20 uM after 18 hrs; assay type: nucleic-acid assay; conditions: Bos taurus
LOX IMVI [6] = assay: Cytotoxicity against human LOXIMVI cells after 24 hrs by Alamar blue method; assay type: functional, cell-based
DNA [7] = assay: Binding affinity to calf thymus DNA assessed as thermal denaturation temperature at 20 uM after 72 hrs; assay type: nucleic-acid assay; conditions: Bos taurus
LOX IMVI [8] = assay: Cytotoxicity against human LOXIMVI cells after 96 hrs by Alamar blue method; assay type: functional, cell-based; how it was run: as §1

ΔTm (DNA [3])	ΔTm (DNA [5])	ΔTm (DNA [7])	SMILES	Activity (OVCAR-5 [1])	Activity (LOX IMVI [2])	IC50 (OVCAR-5 [4])	IC50 (LOX IMVI [6])	IC50 (LOX IMVI [8])
			COc1cc2c(cc1C)N=C[C@@H]1CCCN1C2=O	inactive	inactive			
3.4 °C	3.6 °C	3.9 °C	CCN(CC)c1ccc2cc(C(=O)NCCCOc3cc4c(cc3OC)C(=O)N3CCC[C@H]3C=N4)c(=O)oc2c1			3.2 µM	1.5 µM	1.4 µM
0.2 °C	0.2 °C	0.2 °C	CCOC(=O)c1cc2ccc(N(CC)CC)cc2oc1=O			> 10 µM		> 10 µM
1.4 °C	2 °C	2.9 °C	CCN(CC)c1ccc2cc(C(=O)NCCCCCCCCOc3cc4c(cc3OC)C(=O)N3CCC[C@H]3C=N4)c(=O)oc2c1			7.8 µM		4.5 µM
0.7 °C	0.9 °C	1 °C	CCN(CC)c1ccc2cc(C(=O)NCCCCNC(=O)CCOc3cc4c(cc3OC)C(=O)N3CCC[C@H]3C=N4)c(=O)oc2c1			> 10 µM		> 10 µM

SMILES	ΔTm (DNA [3])	ΔTm (DNA [5])	ΔTm (DNA [7])	Activity (OVCAR-5 [1])	Activity (LOX IMVI [2])	IC50 (OVCAR-5 [4])	IC50 (LOX IMVI [6])	IC50 (LOX IMVI [8])
COc1cc2c(cc1O)N=C[C@@H]1CCCN1C2=O	0.5 °C	0.7 °C	0.8 °C					
